From ChEMBL document CHEMBL1147636, “Fluorescence-labeled sphingosines as substrates of sphingosine kinases 1 and 2” (Bioorg Med Chem Lett, 2004)

What was measured:
[1] = target: Sphingosine kinase 1 (Homo sapiens) (UniProt Q9NYA1); assay: Rate of phosphorylation of labeled sphingosine derivative by human SPHK-1 expressed in HEK293 cells relative to rate of D-sphingosine; assay type: functional, cell-based
Summary of the method: (§1)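 Enzyme source was the cytoplasmic fraction of HEK-293 cells overexpressing human SPHK-1 or -2. Incubation was at 30 °C for time points up to 2 h. Lipids were extracted, separated by TLC and quantified by phosphorimaging, and rates were expressed relative to sphingosine.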

[2] = target: T1, Sphingosine kinase 2 (Homo sapiens) (UniProt Q9NRA0); assay: Rate of phosphorylation of labeled sphingosine derivative by human SPHK-2 expressed in HEK293 cells relative to rate of D-sphingosine; assay type: functional, cell-based; summary of the method: as §1
T1 sequence (whole entry): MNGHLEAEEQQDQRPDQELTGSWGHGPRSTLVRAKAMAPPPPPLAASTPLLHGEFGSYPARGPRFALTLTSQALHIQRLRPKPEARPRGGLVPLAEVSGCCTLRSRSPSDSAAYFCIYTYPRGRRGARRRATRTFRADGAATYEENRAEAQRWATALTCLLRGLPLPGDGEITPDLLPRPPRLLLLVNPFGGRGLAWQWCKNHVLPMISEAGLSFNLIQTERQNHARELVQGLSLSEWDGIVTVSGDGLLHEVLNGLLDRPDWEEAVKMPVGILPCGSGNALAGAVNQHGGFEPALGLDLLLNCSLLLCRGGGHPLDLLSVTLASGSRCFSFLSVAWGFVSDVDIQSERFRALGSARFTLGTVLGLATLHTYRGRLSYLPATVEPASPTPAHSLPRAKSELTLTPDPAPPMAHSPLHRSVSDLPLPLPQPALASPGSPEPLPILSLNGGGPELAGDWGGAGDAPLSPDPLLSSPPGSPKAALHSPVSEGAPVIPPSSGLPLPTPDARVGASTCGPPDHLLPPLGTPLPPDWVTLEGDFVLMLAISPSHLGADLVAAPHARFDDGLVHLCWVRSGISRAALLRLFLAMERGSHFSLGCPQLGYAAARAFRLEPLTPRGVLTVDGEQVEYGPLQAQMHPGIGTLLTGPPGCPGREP

Sequence of Sphingosine kinase 1 (Homo sapiens) (Q9NYA1 whole entry): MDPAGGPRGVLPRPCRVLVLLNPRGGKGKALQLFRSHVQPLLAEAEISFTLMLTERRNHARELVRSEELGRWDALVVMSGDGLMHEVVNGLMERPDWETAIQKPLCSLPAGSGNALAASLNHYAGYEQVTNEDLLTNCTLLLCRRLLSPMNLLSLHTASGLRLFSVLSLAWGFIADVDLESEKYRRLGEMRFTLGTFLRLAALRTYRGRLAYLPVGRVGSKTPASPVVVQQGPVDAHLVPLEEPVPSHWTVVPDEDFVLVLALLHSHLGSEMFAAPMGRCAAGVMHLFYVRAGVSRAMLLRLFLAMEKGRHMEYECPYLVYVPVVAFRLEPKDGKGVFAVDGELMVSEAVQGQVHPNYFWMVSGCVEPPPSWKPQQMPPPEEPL

SMILES	Rate [1]	Rate [2]
NC(CO)[C@H](O)/C=C/CCCCCCCCCCNS(=O)(=O)c1ccc2ccc3cccc4ccc1c2c34 (some centres undefined)	0.051	0.83
NC(CO)[C@H](O)/C=C/CCCCCCCCCCNc1ccc([N+](=O)[O-])c2nonc12 (single isomer, unassigned)	0.5	0.48
CN(C)c1ccc(S(=O)(=O)NCCCCCCCCCC/C=C/C(O)C(N)CO)c2ccccc12 (single isomer, unassigned)	0.063	0.026

More lines, now with the values ahead:

Rate [1]	Rate [2]	SMILES
0.024	0.065	N[C@@H](CO)[C@H](O)/C=C/CCCOC(=O)CCCCCCCCCc1ccc2ccc3cccc4ccc1c2c34
0.078	0.83	N[C@@H](CO)[C@H](O)/C=C/CCCOC(=O)CCCCCc1ccc2ccc3cccc4ccc1c2c34
0.048	0.14	N[C@@H](CO)[C@H](O)/C=C/CCCOC(=O)CCCc1ccc2ccc3cccc4ccc1c2c34
0.83	1.25	N[C@@H](CO)[C@H](O)/C=C/CCCCCCCCCCOC(=O)c1ccc2ccc3cccc4ccc1c2c34
